From ChEMBL document CHEMBL2021768, “Syntheses of [12]aneN₃-oligopeptide conjugates as effective DNA condensation agents” (Bioorg Med Chem, 2012)
Calls of active or inactive are those of the source. The rule behind the calls is not given here. Residues, ends and D or L forms follow the SMILES beside them.

Experiments:
[1] = test system: Nucleic Acid; test: Induction of Escherichia coli pUC18 DNA condensation assessed as retardation of DNA migration at 500 uM after 1 hr by agarose gel electrophoresis; format: nucleic-acid assay
In short: (§1)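 Supercoiled pUC18 plasmid treated with conjugate in Tris–HCl (50 mM, pH 7.4), then incubated 1 h at 37 °C. Agarose gel electrophoresis compared with a DNA-alone lane. Retardation was judged by loss of supercoiled DNA migration.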

[2] = Cytotoxicity against human HepG2 cells assessed as cell viability at 250 uM after 24 hrs by MTT assay; format: cell-based; details: read-out: Activity
In short: (§2)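 MTT assay. HepG2 grown in DMEM with 15% FBS, T98G in MEM with 10% FBS, 37 °C, 5% CO2. Cells seeded at 5 × 10⁵ per well and cultured 24 h, then exposed to compound for 24 h. MTT (5 mg/mL stock) added for 4 h, formazan dissolved in DMSO, absorbance read at 490 nm. Viability taken relative to controls from four parallel tests.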

[3] = test system: Nucleic Acid; test: Induction of Escherichia coli pUC18 condensation assessed as hydrodynamic diameters of DNA nanoparticles at 50 to 250 uM after 5 mins by dynamic laser light scattering analysis; format: nucleic-acid assay
In short: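 pUC18 DNA at 9 μg/mL in Tris buffer (50 mM, pH 7.4) with conjugate, left 5 min at room temperature. Dynamic light scattering at 90° and 25 °C. Ten runs per solution, averaged and reported as mean ± S.D.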

[4] = Cytotoxicity against human T98G cells assessed as cell viability at 250 uM after 24 hrs by MTT assay; format: cell-based; details: read-out: Activity; in short: as §2
[5] = test system: Nucleic Acid; test: Induction of Escherichia coli pUC18 condensation assessed as retardation of DNA migration at 250 uM after 1 hr by agarose gel electrophoresis; format: nucleic-acid assay; in short: as §1
[6] = test system: Nucleic Acid; test: Reversible Escherichia coli pUC18 condensation assessed as DNA migration at 250 uM after 1 hr by agarose gel electrophoresis in presence of 200 mM NaCl; format: nucleic-acid assay
[7] = test system: Nucleic Acid; test: Binding affinity to calf thymus DNA assessed as fluorescence quenching after 1 min by ethidium bromide displacement assay; format: nucleic-acid assay; details: Bos taurus
In short: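 Calf thymus DNA (100 μM) pretreated with ethidium bromide (10 μM), then conjugate added. Tris buffer (50 mM, pH 7.4), room temperature. Incubated 1 min before reading fluorescence, excitation 537 nm. Apparent binding constant (K_app) derived from the quenching curve.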

[8] = test system: Nucleic Acid; test: Induction of Escherichia coli pUC18 condensation assessed as retardation of DNA migration at 150 uM after 1 hr by agarose gel electrophoresis in presence of 50 to 400 mM NaCl; format: nucleic-acid assay
[9] = test system: Nucleic Acid; test: Induction of Escherichia coli pUC18 condensation assessed as diameters of DNA nanoparticles at 250 uM after 1 hr by atomic force microscopy; format: nucleic-acid assay
In short: (§3)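 pUC18 diluted to 9 μg/mL in Tris (5 mM, pH 7.4) with 1 mM MgCl2 plus conjugate, equilibrated 1 h at 37 °C. Sample spotted for 5 min on mica pretreated with 10 mM NiCl2, then rinsed and dried under argon. Imaged in air at room temperature by tapping-mode AFM with Si tips at 1–3 Hz.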

[10] = test system: Nucleic Acid; test: Induction of Escherichia coli pUC18 condensation assessed as retardation of DNA migration at 220 uM after 1 hr by agarose gel electrophoresis in presence of 50 to 400 mM NaCl; format: nucleic-acid assay
[11] = test system: Nucleic Acid; test: Reversible Escherichia coli pUC18 condensation assessed as DNA migration at 150 uM after 1 hr by agarose gel electrophoresis in presence of 200 mM NaCl; format: nucleic-acid assay
[12] = test system: Nucleic Acid; test: Induction of Escherichia coli pUC18 condensation assessed as retardation of DNA migration at 200 uM after 1 hr by agarose gel electrophoresis; format: nucleic-acid assay; in short: as §1
[13] = test system: Nucleic Acid; test: Induction of Escherichia coli pUC18 condensation assessed as diameters of DNA nanoparticles at 150 uM after 1 hr by atomic force microscopy; format: nucleic-acid assay; in short: as §3

COC(=O)[C@H](C)NC(=O)[C@H](CC(C)C)NC(=O)[C@H](C)NC(=O)[C@H](CC(C)C)NC(=O)[C@H](C)NC(=O)[C@H](CC(C)C)NC(=O)CN1CCCNCCCNCCC1 (HELM PEPTIDE1{[O=C(CN1CCCNCCCNCCC1)[*:2]].L.A.L.A.L.A.[CO[*:1]]}$$$$V2.0)
Activity [1]: inactive

COC(=O)CNC(=O)[C@H](CC(C)C)NC(=O)[C@H](C)NC(=O)[C@H](CC(C)C)NC(=O)[C@H](C)NC(=O)[C@H](CC(C)C)NC(=O)CN1CCCNCCCNCCC1 (HELM PEPTIDE1{[O=C(CN1CCCNCCCNCCC1)[*:2]].L.A.L.A.L.G.[CO[*:1]]}$$$$V2.0)
Activity [1]: inactive

COC(=O)[C@H](Cc1ccc(O)cc1)NC(=O)[C@H](CC(C)C)NC(=O)[C@H](C)NC(=O)[C@H](CC(C)C)NC(=O)[C@H](C)NC(=O)[C@H](CC(C)C)NC(=O)CN1CCCNCCCNCCC1 (HELM PEPTIDE1{[O=C(CN1CCCNCCCNCCC1)[*:2]].L.A.L.A.L.Y.[CO[*:1]]}$$$$V2.0)
Activity [1]: inactive

COC(=O)[C@H](Cc1ccccc1)NC(=O)[C@H](CC(C)C)NC(=O)[C@H](C)NC(=O)[C@H](CC(C)C)NC(=O)[C@H](C)NC(=O)[C@H](CC(C)C)NC(=O)CN1CCCNCCCNCCC1 (HELM PEPTIDE1{[O=C(CN1CCCNCCCNCCC1)[*:2]].L.A.L.A.L.F.[CO[*:1]]}$$$$V2.0)
viability at 24 h, 250 µM [2]: 83% | Activity [3]: 208 nm | viability at 24 h, 250 µM [4]: 78% | Activity [5]: Active | Activity [6]: Active | Kapp [7]: 1.4 ×10⁵ /M | Activity [8]: inactive | Activity [9]: 20 nm

COC(=O)[C@H](Cc1c[nH]c2ccccc12)NC(=O)[C@H](CC(C)C)NC(=O)[C@H](C)NC(=O)[C@H](CC(C)C)NC(=O)[C@H](C)NC(=O)[C@H](CC(C)C)NC(=O)CN1CCCNCCCNCCC1 (HELM PEPTIDE1{[O=C(CN1CCCNCCCNCCC1)[*:2]].L.A.L.A.L.W.[CO[*:1]]}$$$$V2.0)
viability at 24 h, 250 µM [2]: 85% | Activity [3]: 196 nm | viability at 24 h, 250 µM [4]: 80% | Activity [5]: Active | Activity [6]: Active | Kapp [7]: 1.2 ×10⁵ /M | Activity [10]: inactive | Activity [9]: 36 nm

COC(=O)[C@H](CC(C)C)NC(=O)[C@H](CC(C)C)NC(=O)[C@H](C)NC(=O)[C@H](CC(C)C)NC(=O)[C@H](C)NC(=O)[C@H](CC(C)C)NC(=O)CN1CCCNCCCNCCC1 (HELM PEPTIDE1{[O=C(CN1CCCNCCCNCCC1)[*:2]].L.A.L.A.L.L.[CO[*:1]]}$$$$V2.0)
Activity [11]: Active | Activity [12]: Active | viability at 24 h, 250 µM [2]: 97% | Activity [3]: 174 nm | viability at 24 h, 250 µM [4]: 96% | Kapp [7]: 1.9 ×10⁵ /M | Activity [13]: 30 nm | Activity [8]: inactive

COC(=O)[C@H](CO)NC(=O)[C@H](CC(C)C)NC(=O)[C@H](C)NC(=O)[C@H](CC(C)C)NC(=O)[C@H](C)NC(=O)[C@H](CC(C)C)NC(=O)CN1CCCNCCCNCCC1 (HELM PEPTIDE1{[O=C(CN1CCCNCCCNCCC1)[*:2]].L.A.L.A.L.S.[CO[*:1]]}$$$$V2.0)
Activity [1]: inactive

COC(=O)[C@@H](NC(=O)[C@H](CC(C)C)NC(=O)[C@H](C)NC(=O)[C@H](CC(C)C)NC(=O)[C@H](C)NC(=O)[C@H](CC(C)C)NC(=O)CN1CCCNCCCNCCC1)C(C)C (HELM PEPTIDE1{[O=C(CN1CCCNCCCNCCC1)[*:2]].L.A.L.A.L.V.[CO[*:1]]}$$$$V2.0)
Activity [1]: inactive
